# Measured values of several laboratories.
# Target: Casein kinase I isoform gamma-2 (CSNK1G2, Homo sapiens, UniProt P78368)
SMILES,read-out,action,technique,concentration,measurement,result
O=C(CSc1nc2nccnc2c(=O)n1CCc1ccccc1)Nc1nccs1,enzyme activity,inhibitor,,10 µM,inhibition,14%
C#Cc1cccc(Nc2ncnc3cc(OCCOC)c(OCCOC)cc23)c1,cell-free assay,,,0.5 µM,remaining signal,98.3%
COc1cc2ncnc(Nc3ccc(Oc4ccccc4)cc3C)c2cc1OC,enzyme activity,inhibitor,,1 µM,inhibition,5%
O=C(NCCCC1CCCCC1)c1ccc(CNC(=O)c2cnn(-c3ccccc3)c2C(F)(F)F)cc1,cell-free assay,,competition with immobilised ligand,0.1 µM,remaining binding,96%
CNC(=O)c1cc(Oc2ccc(NC(=O)Nc3ccc(Cl)c(C(F)(F)F)c3)cc2)ccn1,enzyme activity,inhibitor,,0.3 µM,inhibition,5%
Cc1cc(NC(=O)c2cccc3cc(-c4cccc5[nH]nc(N)c45)ccc23)ccc1F,enzyme activity,inhibitor,,0.1 µM,activity vs control,102%
O=C(Nc1cnn(-c2csc(C(=O)NC3COC3)c2)c1)Nc1c(F)cccc1Cl,enzyme activity,inhibitor,,5 µM,remaining activity,90.2%
O=C1Nc2ccc(Cl)cc2C1=Cc1cc(Cl)c(O)c(Cl)c1,cell-free assay,,,0.5 µM,remaining signal,83.5%
CC(C)(C)c1nc(-c2cccc(NS(=O)(=O)c3c(F)cccc3F)c2F)c(-c2ccnc(N)n2)s1,enzyme activity,inhibitor,radiometric,1 µM,remaining activity,101%
COc1ccc2c(O[C@@H]3C[C@H]4C(=O)N[C@]5(C(=O)O)CC5/C=C\CCCCC[C@H](NC(=O)OC5CCCC5)C(=O)N4C3)cc(-c3csc(NC(=O)C(C)C)n3)nc2c1C (stereo partly shown),cell-free assay,,competition with immobilised ligand,1 µM,remaining binding,90%
O=C(Nc1cnn(-c2csc(C(=O)NC3COC3)c2)c1)Nc1ccccc1Cl,enzyme activity,inhibitor,,5 µM,remaining activity,98.5%
Cc1ccc(Nc2nccc(N(C)c3ccc4c(C)n(C)nc4c3)n2)cc1S(N)(=O)=O,cell-free assay,inhibitor,,0.5 µM,remaining signal,96.9%
CCc1ccccc1C(=O)Nc1n[nH]c2c(C)c(F)c(C3C(C#N)=C(C)N(C)C(C)=C3C#N)cc12,cell-free assay,,competition with immobilised ligand,1 µM,remaining binding,97%
COc1cc(Cl)c(C(=O)N[C@@H](CN[C@H]2CC[C@@H](N)CC2)Cc2ccc(C#N)cc2)cc1-c1ccc(CN[C@H](C)c2ccc(C)cc2)o1,enzyme activity,inhibitor,,1 µM,remaining activity,112%
CCCOc1ccc([C@@H]2[C@@H](C(=O)O)[C@H](c3ccc4c(c3)OCO4)CN2CC(=O)Nc2c(CC)cccc2CC)cc1,cell-free assay,,competition with immobilised ligand,1 µM,remaining binding,96%
CN1CC(Oc2cnc(C#N)cc2-c2ccn3nc(NC(=O)C4CC4)cc3c2)C1,enzyme activity,inhibitor,,1 µM,inhibition,-2%
COc1ccc2cc(OCC3(C(=O)O)CN(C(=O)c4ccc(F)cc4)C3)ccc2c1,cell-free assay,,competition with immobilised ligand,1 µM,remaining binding,100%
N#CCCc1ccc2c(c1)-c1[nH]c3ccc([N+](=O)[O-])cc3c1CC(=O)N2,cell-free assay,,,0.5 µM,remaining signal,84.8%
NS(=O)(=O)c1cc(NC(=O)Cc2ccccc2)ccc1Oc1cccc(Cl)c1,cell-free assay,,competition with immobilised ligand,1 µM,remaining binding,100%
COc1cc(/C=C/C(=O)CC(=O)/C=C/c2ccc(O)c(OC)c2)ccc1O,enzyme activity,inhibitor,,1 µM,activity vs control,77%
Cc1cnc(NC2CCOCC2)nc1-n1cnc(C(=O)NC(CN)c2cc(F)cc(Cl)c2)c1 (stereo not shown),enzyme activity,inhibitor,radiometric,1 µM,remaining activity,53%
CC1=C(C#N)[C@@H](c2ccc3[nH]nc(C)c3c2)C(C#N)=C(c2ccc(Cl)cc2)N1,cell-free assay,,competition with immobilised ligand,1 µM,remaining binding,100%
